One series relates to rats. As to conditions: 2.3 mmol/kg; cited from earlier work.
The subject of series [1] is CWR22rv1 xenografts. In words: Single-isotope in vivo biodistribution. The arrangement: species or system mice. As to conditions: for Tumor uptake of the tracer: tail vein, nude mice. The essentials:
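Nude mice (20–25 g) carried CWR22rv1 tumours grown from 5 × 10^6 cells in medium/Matrigel, injected s.c. at the right forelimb. They received 3.7–5.5 MBq (100–150 µCi) of the 18F test compound in 200 µL saline by tail vein; dose per animal came from syringe readings before and after injection. Organs were harvested at 1, 2, 3 and 4 h and γ-counted (400–600 keV, decay-corrected) for %ID/g and tumour-to-organ ratios; n = 3 per time point, mean ± SD.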

Another series deals with CWR22rv1 tumors. The series is described as follows: Dual-isotope comparative biodistribution. In kind it is in vivo, mice. As to conditions: 1 h after simultaneous tail vein injection. The essentials:
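Nude mice bearing subcutaneous CWR22rv1 xenografts received, by tail vein, 200 µL saline containing 3.7 MBq of the 18F test compound and about 0.0037 MBq 14C-acetate, and were euthanized 1 h later. 18F was γ-counted (400–600 keV, decay-corrected). Samples were then solubilised and held 1 d at 4°C, and 14C was read by liquid scintillation with external-standard quench correction. %ID/g = activity/decay-corrected injected activity/organ weight; n = 4, mean ± SD.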

Series [2] relates to CWR22rv1 xenografts. In words: Small-animal PET 1 h after tail vein injection. In kind it is in vivo, mice. As to conditions: 1 h after administration via tail vein. The procedure, abridged:
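CWR22rv1-xenografted nude mice, not fasted, received 11.1 MBq (300 µCi) of the 18F test compound by tail vein. They were held under 2% isoflurane in oxygen (2 L/min) and scanned on a small-animal PET at 1 h for 5 min, using a 350–700 keV window and 6 ns coincidence window. Images were corrected for nonuniformity, dead time and decay, but not for attenuation, scatter or partial volume. %ID/g came from a phantom-derived calibration factor.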

A short description of series [3]: Octanol–water partition coefficient study. In kind it is physicochemical. As to conditions: 1-octanol/phosphate-buffered saline. The essentials: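 The 18F test compound (20 µL, ~10–20 µCi in saline) was added to 5 mL each of 1-octanol and phosphate-buffered saline at pH 6.4, 7.0, 7.4 or 8.4. The mixture was vortexed 1 min and centrifuged 5 min.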

As a reminder, the logP is a log measure of how a compound divides between an organic and an aqueous phase. A lower logP goes with lower lipophilicity.

Turning to `CC(F)C(=O)O` (stereo not shown) [FPA], the Acute toxicity result in the series with rats is “no acute toxicity”.
In the case of `CC([18F])C(=O)O` (stereo not shown) [^18F-FPA, 2-^18F-fluoropropionic acid], the “Tumor-to-organ ratio, heart” value in the series with CWR22rv1 xenografts [1] (1, 2, 3, and 4 h after injection) is on record as “around 0.95”. For the same compound, the “Tumor uptake of the tracer” value with CWR22rv1 xenografts [1] (1 h after injection) turned out to be 5.52 ± 0.35 %ID/g. The “Tumor uptake of the tracer” value in the series on CWR22rv1 xenografts [1] (2 h after injection) is 5.53 ± 0.42 %ID/g. For the same compound, the “Tumor uptake of the tracer” value in the series with CWR22rv1 xenografts [1] (3 h after injection) is listed as 5.74 ± 0.54 %ID/g. For the same compound, the “Tumor uptake of the tracer” value in the series on CWR22rv1 xenografts [1] (4 h after injection) stood at 5.34 ± 0.19 %ID/g. Further, the Defluorination in vivo result in the series with CWR22rv1 xenografts [1] (PET and biodistribution studies, low bone uptake) is on record as “no evidence of defluorination”. Moreover, in the series with CWR22rv1 tumors, the “Tumor-to-organ ratio, Blood” value turned out to be 1.03; the “Tumor-to-organ ratio, Bone” value worked out at 4.23; the “Tumor-to-organ ratio, Brain” value came out at 1.27; the “Tumor-to-organ ratio, Kidneys” value was found to be 1.70. In the series with CWR22rv1 tumors, the “Tumor-to-organ ratio, Large intestine” value stood at 1.91; the “Tumor-to-organ ratio, Liver” value is 1.26; the “Tumor-to-organ ratio, Lungs” value is 1.77; the “Tumor-to-organ ratio, Muscle” value stood at 1.94. Also, in the series on CWR22rv1 tumors, the “Tumor-to-organ ratio, Small intestine” value is given as 1.62; the “Tumor-to-organ ratio, Spleen” value turned out to be 1.62; the “Tumor-to-organ ratio, Stomach” value is 2.80; the “Tumor-to-organ ratio, Tumor” value was 1.00. In addition, the “Tumor-to-organ ratio, heart” value with CWR22rv1 tumors is reported as 1.30. Moreover, in the series with CWR22rv1 tumors (n = 4), the “%ID/g, Blood” value turned out to be 6.88 ± 0.64 %ID/g; the “%ID/g, Bone” value is on record as 1.68 ± 0.54 %ID/g; the “%ID/g, Brain” value turned out to be 5.57 ± 0.33 %ID/g; the “%ID/g, Heart” value is 5.46 ± 0.63 %ID/g. In the series on CWR22rv1 tumors (n = 4), the “%ID/g, Kidneys” value was found to be 4.17 ± 0.60 %ID/g; the “%ID/g, Large intestine” value is given as 3.71 ± 1.09 %ID/g; the “%ID/g, Liver” value turned out to be 5.61 ± 0.50 %ID/g; the “%ID/g, Lungs” value amounted to 4.00 ± 0.26 %ID/g. Moreover, in the series with CWR22rv1 tumors (n = 4), the “%ID/g, Muscle” value is given as 3.66 ± 0.50 %ID/g; the “%ID/g, Small intestine” value is on record as 4.37 ± 1.15 %ID/g; the “%ID/g, Spleen” value amounted to 4.36 ± 0.85 %ID/g; the “%ID/g, Stomach” value came out at 2.53 ± 1.04 %ID/g. Further, the “%ID/g, Tumor” value in the series with CWR22rv1 tumors (CWR22rv1 tumors, n = 4) was 7.08 ± 0.80 %ID/g. Also, in the series with CWR22rv1 xenografts [2], the “Uptake in the brain (PET)” value was 4.6 %ID/g and the “Uptake in the heart (PET)” value is given as 4.0 %ID/g. Also, in the series with CWR22rv1 xenografts [2] (CWR22rv1 tumor), the “Uptake in the tumor (PET)” value is listed as 4.4 %ID/g. In series [3] (pH 6.4), the logP is on record as −2.89 ± 0.02. In series [3] (pH 7.0), this compound gave a logP of −3.08 ± 0.04. Also, in series [3] (pH 7.4), the logP is listed as −2.97 ± 0.13. This compound also registered a logP in series [3] (pH 8.4) of −3.07 ± 0.03.

The values above are taken from article PMC4429801 (Journal of nuclear medicine : official publication, Society …, 2009).
